Laboratory results as given in ChEMBL document CHEMBL4765302, “Design, synthesis and biological evaluation of novel histone deacetylase1/2 (HDAC1/2) and cyclin-dependent Kinase2 (CDK2) dual inhibitors against malignant cancer” (Eur J Med Chem, 2020).
Calls of active or inactive are those of the source. No cut-off for these calls is given here.

Legend:
A-375 [1] = experiment: Induction of apoptosis in human A-375 cells assessed as viable cells at 1 uM incubated for 48 hrs by annexin V-FITC and PI staining based flow cytometry (reference value: 96.3 %); format: functional; conditions: read-out: Activity
A-375 [2] = experiment: Induction of apoptosis in human A-375 cells assessed as late apoptotic cells at 0.5 uM incubated for 48 hrs by annexin V-FITC and PI staining based flow cytometry (reference value: 2.24 %); format: functional
HeLa [3] = experiment: Induction of apoptosis in human HeLa cells assessed as necrotic cells at 2 uM incubated for 48 hrs by annexin V-FITC and PI staining based flow cytometry (reference value: 0.124 %); format: functional
[4] = target: Cyclin-dependent kinase 2 (Homo sapiens) (UniProt P24941); experiment: Inhibition of CDK2 in human A-375 cells at 1 uM incubated for 12 hrs by DAPI and immunofluorescence staining based confocal microscopic analysis; format: cell-based
NCI-H460 [5] = experiment: Induction of apoptosis in human NCI-H460 cells assessed as early apoptotic cells at 0.5 uM incubated for 48 hrs by annexin V-FITC and PI staining based flow cytometry (reference value: 2.88 %); format: functional
HepG2 [6] = experiment: Antiproliferative activity against human HepG2 cells assessed as reduction in cell growth at 8 uM incubated for 72 hrs by CCK-8 assay relative to control; format: functional
[7] = Half life in ICR mouse at 4 mg/kg, iv measured upto 24 hrs by LC-MS/MS analysis; format: ADME, organism-based; conditions: in vivo
Summary of the method: (§1)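 Male ICR mice (N=9). Single dose, either 4 mg/kg intravenous or 20 mg/kg intraperitoneal. Parameters derived: T1/2, Tmax, Cmax, AUC0-t, MRT0-t and CL, with F for the intraperitoneal arm.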

[8] = AUC (0 to t) in ICR mouse at 4 mg/kg, iv measured upto 24 hrs by LC-MS/MS analysis; format: ADME, organism-based; set-up: route intravenous, dose 4 mg/kg, time <=24; conditions: in vivo; summary of the method: as §1
A-375 [9] = experiment: Induction of apoptosis in human A-375 cells assessed as late apoptotic cells at 1 uM incubated for 48 hrs by annexin V-FITC and PI staining based flow cytometry (reference value: 2.24 %); format: functional
HCT-116 [10] = experiment: Antiproliferative activity against human HCT-116 cells assessed as reduction in cell growth at 8 uM incubated for 72 hrs by CCK-8 assay relative to control; format: functional
A-375 [11] = experiment: Induction of cell cycle arrest in human A-375 cells assessed as G2/M phase at 0.5 uM incubated for 24 hrs by PI staining based flow cytometry (reference value: 13.7 %); format: functional
Summary of the method: (§2)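 Treatment at 2, 1 and 0.5 μM for 24 h, alongside CS055 and roscovitine, against a DMSO (0.1 %) blank. Cells then stained with propidium iodide and analyzed by flow cytometry.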

HCT-116 [12] = experiment: Antiproliferative activity against human HCT-116 cells assessed as reduction in cell growth at 2 uM incubated for 72 hrs by CCK-8 assay relative to control; format: functional
[13] = MRT (0 to t) in ICR mouse at 4 mg/kg, iv measured upto 24 hrs by LC-MS/MS analysis; format: ADME, organism-based; conditions: in vivo
HCT-116 [14] = experiment: Antitumor activity against human HCT-116 cells xenografted in Balb/c mouse assessed as tumor growth inhibition at 25 mg/kg, ip administered for 21 days and measured on day 21 relative to control; format: functional; conditions: HCT-116, ip, 504 h, time 21 day, read-out: GI
Summary of the method: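 HCT116 xenografts in BALB/c nude mice. Dosing started when tumours reached 100–300 mm³: intraperitoneal injection once daily for 21 days at 25, 50 or 100 mg/kg, versus blank. Body weight monitored. Tumour growth inhibition computed against blank.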

HeLa [15] = experiment: Induction of apoptosis in human HeLa cells assessed as necrotic cells incubated for 48 hrs by annexin V-FITC and PI staining based flow cytometry; format: functional, cell-based; conditions: dose 0.5-2 µM
A-375 [16] = experiment: Induction of apoptosis in human A-375 cells assessed as necrotic cells at 2 uM incubated for 48 hrs by annexin V-FITC and PI staining based flow cytometry (reference value: 0.139 %); format: functional
A-375 [17] = experiment: Antiproliferative activity against human A-375 cells assessed as reduction in cell growth incubated for 72 hrs by CCK-8 assay; format: functional, cell-based; conditions: A-375, 72 h
Summary of the method: (§3)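 IC50 by CCK-8 assay across five solid-tumour lines (HCT116, HepG2, H460, HeLa, A375). Run only for compounds chosen after the single-concentration screen, with CS055 and roscovitine as references.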

HCT-116 [18] = experiment: Induction of apoptosis in human HCT-116 cells assessed as necrotic cells at 1 uM incubated for 48 hrs by annexin V-FITC and PI staining based flow cytometry (reference value: 0.124 %); format: functional
HeLa [19] = experiment: Induction of apoptosis in human HeLa cells assessed as early apoptotic cells at 1 uM incubated for 48 hrs by annexin V-FITC and PI staining based flow cytometry (reference value: 0.528 %); format: functional
HCT-116 [20] = experiment: Induction of cell cycle arrest in human HCT-116 cells assessed as G2/M phase at 0.5 uM incubated for 24 hrs by PI staining based flow cytometry (reference value: 27.46 %); format: functional; summary of the method: as §2
HepG2 [21] = experiment: Antiproliferative activity against human HepG2 cells assessed as reduction in cell growth incubated for 72 hrs by CCK-8 assay; format: functional, cell-based; conditions: HepG2, 72 h; summary of the method: as §3
HCT-116 [22] = experiment: Induction of apoptosis in human HCT-116 cells assessed as late apoptotic cells at 2 uM incubated for 48 hrs by annexin V-FITC and PI staining based flow cytometry (reference value: 1.88 %); format: functional
A-375 [23] = experiment: Induction of apoptosis in human A375 cells assessed as apoptosis rate at 2 uM incubated for 48 hrs by annexin V-FITC and PI staining based flow cytometry relative to control; format: functional
NCI-H460 [24] = experiment: Induction of apoptosis in human NCI-H460 cells assessed as necrotic cells at 1 uM incubated for 48 hrs by annexin V-FITC and PI staining based flow cytometry (reference value: 0.632 %); format: functional
NCI-H460 [25] = experiment: Antiproliferative activity against human NCI-H460 cells assessed as reduction in cell growth incubated for 72 hrs by CCK-8 assay; format: functional, cell-based; conditions: NCI-H460, 72 h; summary of the method: as §3
A-375 [26] = experiment: Induction of ROS accumulation in human A-375 cells at 1 uM incubated for 24 hrs by DCFH-DA staining based confocal microscopic analysis; format: functional, cell-based
Summary of the method: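 A375 cells treated at 1 µM or with DMSO blank for 24 h. Intracellular ROS detected with the fluorescent dye DCFH-DA.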

HeLa [27] = experiment: Induction of apoptosis in human HeLa cells assessed as late apoptotic cells at 0.5 uM incubated for 48 hrs by annexin V-FITC and PI staining based flow cytometry (reference value: 0.870 %); format: functional
NCI-H460 [28] = experiment: Induction of apoptosis in human NCI-H460 cells assessed as late apoptotic cells at 1 uM incubated for 48 hrs by annexin V-FITC and PI staining based flow cytometry (reference value: 6.11 %); format: functional
HCT-116 [29] = experiment: Antiproliferative activity against human HCT-116 cells assessed as reduction in cell growth incubated for 72 hrs by CCK-8 assay; format: functional, cell-based; conditions: HCT-116, 72 h; summary of the method: as §3
NCI-H460 [30] = experiment: Antiproliferative activity against human H460 cells assessed as reduction in cell growth at 8 uM incubated for 72 hrs by CCK-8 assay relative to control; format: functional
HCT-116 [31] = experiment: Induction of apoptosis in human HCT-116 cells assessed as necrotic cells incubated for 48 hrs by annexin V-FITC and PI staining based flow cytometry; format: functional, cell-based; conditions: dose 0.5-2 µM

- inhibition [4]: Active
- half-life [7]: 1.48 h
- AUC(0-t) at 24 h [8]: 2850 ng·h/mL
- MRT last at 24 h [13]: 0.563 h
- IC50 (A-375 [17]): 470 nM
- IC50 (HepG2 [21]): 860 nM
- IC50 (NCI-H460 [25]): 1590 nM
- IC50 (HCT-116 [29]): 580 nM
SMILES: Cc1ccc(Nc2nc(Cl)nc3c2ncn3Cc2ccc(C(=O)Nc3ccccc3N)cc2)cc1
- viability at 1 µM (A-375 [1]): 8.06%
- Activity (A-375 [2]): 72.2%
- Activity (HeLa [3]): 0.243%
- Activity (NCI-H460 [5]): 6.74%
- inhibition at 8 µM (HepG2 [6]): 82%
- Activity (A-375 [9]): 83.4%
- inhibition at 8 µM (HCT-116 [10]): 81.5%
- Activity (A-375 [11]): 57.03%
- inhibition at 2 µM (HCT-116 [12]): 76.3%
- inhibition in vivo at 25 mg/kg (HCT-116 [14]): 28%
- Activity (HeLa [15]): Dose-dependent effect
- Activity (A-375 [16]): 0.453%
- Activity (HCT-116 [18]): 0.65%
- Activity (HeLa [19]): 5.85%
- Activity (HCT-116 [20]): 76.99%
- Activity (HCT-116 [22]): 13.4%
- Activity (A-375 [23]): 91.99%
- Activity (NCI-H460 [24]): 0.871%
- Activity (A-375 [26]): Active
- Activity (HeLa [27]): 5.47%
- Activity (NCI-H460 [28]): 17.5%
- inhibition at 8 µM (NCI-H460 [30]): 82.5%
- Activity (HCT-116 [31]): Dose-dependent effect
